# Screening results (PubChem)
# Shown are actives, neighbours in structure and some others; about 0.97% of the full set was active somewhere.
# zVAD death inh = blocks zVAD induced death of L929 cells | AID 1377 | viability rescue, % at 10 µM | 0.38% of 220,000 active | L929 zVAD necroptosis rescue, ATP luminescence, 24 h; with zVAD 60 µM;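 active = activation, scaled between plate controls, above about 75%, limit read from the data; inactive = activation under that limit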;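 also: 0% = zVAD with DMSO and 100% = DMSO alone without zVAD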
# TNF death inh = TNF-alpha cell death inhibition in Jurkat FADD-/- cells | Jurkat FADD-/- TNF necroptosis rescue, ATP luminescence, 24 h; 0 = TNF only, 100 = no-TNF cells | activation (protection from cell death), % at 10 µM | 0.068% of 220,000 active;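 active = activation, meaning protection from cell death, of at least 50% relative to plate controls; inactive = activation below 50%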;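 also: necroptosis triggered by 40 ng/mL TNF-alpha added together with compound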
# Beta2AR agonist = activates human beta-2 adrenergic receptor causing internalization; P07550; Am2.2-beta2AR cells, FAP receptor internalization, flow cytometry; response, % (no concentration beside the values); 0.43% of 340,000 active;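 active = response above a set limit, near 3 SD of response in nonfluorescent compounds, cut at about 42% in these data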
# Target sequence (P07550 whole entry, looked up): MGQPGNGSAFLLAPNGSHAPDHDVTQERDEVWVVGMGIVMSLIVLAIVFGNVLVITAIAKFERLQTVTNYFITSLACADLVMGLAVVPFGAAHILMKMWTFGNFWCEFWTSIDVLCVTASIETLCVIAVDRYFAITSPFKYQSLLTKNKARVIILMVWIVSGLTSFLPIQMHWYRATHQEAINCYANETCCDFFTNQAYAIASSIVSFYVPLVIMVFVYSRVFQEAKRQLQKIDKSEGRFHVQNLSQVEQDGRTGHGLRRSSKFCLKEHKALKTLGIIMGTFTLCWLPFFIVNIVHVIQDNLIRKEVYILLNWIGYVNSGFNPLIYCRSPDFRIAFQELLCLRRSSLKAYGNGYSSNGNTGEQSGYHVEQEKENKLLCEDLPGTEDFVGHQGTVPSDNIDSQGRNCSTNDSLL
# MDM2 E3 inh = Mdm2 E3 ligase (human) inhibition; Q00987; cell-based MDM2 ubiquitination luciferase reporter, 2 h; 0 = plate control, 100 = twice control, blank-subtracted; signal enhancement, % at 5 µM; 0.11% of 210,000 active; AID 1230;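 active = signal enhancement of 30% or more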;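 also: luminescence tracks abundance of the self-degrading MDM2-luciferase fusion protein; higher signal means inhibition of MDM2 E3 ligase activity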
#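 system = mammalian cells stably expressing self-ubiquitinating, self-degrading MDM2 E3–luciferase fusion | quantity = 2000 cells per well seeded | incubation = 4 h cell settling then 2 h compound exposure, 37 °C | signal = SteadyLite luminescence, 15 min reagent step | benchmarks = plate control and blank wells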
# Dynein cargo inh = blocks dynein driven cargo transport along microtubules | 3617.4 mouse cells, GR-EGFP nuclear translocation imaging; test concentration mostly 20 µM; stimulated with dexamethasone, 1 µM; hits give low values | z-score, hits read low | 0.47% of 220,000 active | AID 1381;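 active = plate z-score of nuclear minus cytoplasmic receptor signal below a set negative limit, without overly bright fluorescence or cell loss, cut at about -3.5 in these data, passing the limit was not always enough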;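 also: z-score of nuclear minus cytoplasmic ring GR-EGFP intensity difference per well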
#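 Buffer or medium: tet-free medium with charcoal-stripped serum / Also added: dexamethasone agonist, 1.0 µM final, for 30 min / Timing: induction 48 h, compound 1 h, agonist 30 min / Measured by: high-content fluorescence imaging after fixation / Read-out: nuclear-to-cytoplasmic GR-EGFP distribution per well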
# B2AR ag CP1 = activates human beta-2 adrenergic receptor; percent response (surface receptor), % at 10 µM; shares compounds with Beta2AR agonist; 25% of 1,100 active; Am2.2-beta2AR cells, FAP surface receptor, flow cytometry; hits give low values;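 active = surface receptor percent response at or below 58%, roughly 3 SD from nonfluorescent compounds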
# B2AR FAP counter = flagged in Am2.2 fluorescence counterscreen for beta-2AR agonists. calls only at 10 µM. 1,100 tested, under 10 active. Am2.2 cells, FAP fluorogen flow cytometry; hits give low values. shares compounds with Beta2AR agonist. AID 588765;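 active = percent response below a set limit in fluorescence channel 1 and below 50% in channel 8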
# Numbers without * were called inactive; i = inactive; x = not tested or not shown.
SMILES,zVAD death inh,TNF death inh,Beta2AR agonist,MDM2 E3 inh,Dynein cargo inh,B2AR ag CP1,B2AR FAP counter
Cc1ccccc1OCc1nc(-c2ccc(NC(=O)c3ccco3)cc2)no1,60,-1,3,-3,0.87,128,i
CCN(Cc1ccc(OC)c(F)c1)C(=O)C1CCCO1 (stereo unspecified),x,x,-10,x,x,x,x
CCN(CC)C(=O)CSc1nc(-c2ccccc2)cc(=O)[nH]1,1,0,-2,-8,0.42,120,i
COC(=O)CS(=O)(=O)c1ccsc1C(=O)Nc1ccc(F)c(F)c1,0,1,47*,-2,-1.1,101,i
COc1ccc(Cn2c(SCc3cc(C)ccc3C)nc3cc(OC)c(OC)cc3c2=N)cc1,6,-26,43*,1,1.5,20*,i
O/N=C/c1ccc(-c2ccccc2OC(F)(F)F)o1,2,-3,1,-5,0.27,x,x
COc1ccc(S(=O)(=O)N2CCCCCC2)cc1C(=O)N(C)Cc1ccc(OC)c(OC)c1OC,x,x,51*,x,x,108,i
c1ccc(-c2nnc(CSc3nncs3)o2)cc1,0,-1,-5,-4,0.11,x,x
COc1ccccc1Nc1nn2c(=O)c3ccc(C(=O)NCc4cccnc4)cc3nc2s1,x,x,55*,x,x,97,i
COc1ccc(-c2cc(C(F)(F)F)nc(S(=O)(=O)CCC(=O)N3CCOCC3)n2)cc1,6,-7,25,-24,-3.4,89,i
O=C1CC(C(=O)Nc2ccccc2)C2(CCCC2)O1 (stereo unspecified),0,0,-3,-15,0.56,x,x
Cc1ccccc1OCc1nc(-c2ccc(NC(=O)c3cccs3)cc2)no1,3,3,-6,-3,-0.64,124,i
O=C(COc1ccc(S(=O)(=O)N2CCOCC2)cc1)Nc1ccccc1C(F)(F)F,0,1,-7,-13,-0.016,112,i
COc1ccc(NC(=O)CCS(=O)(=O)c2cccc3nonc23)c(OC)c1,3,-1,3,2,-1.2,x,x
COc1ccc([C@H]2/C=C\CN(C(=O)c3ccccc3)[C@@H](C)C(=O)N2Cc2ccc(F)cc2)cc1,x,x,3,x,x,111,i
CCOC(=O)CSCC(=O)N1CCC(Cc2ccccc2)CC1,x,x,66*,x,x,90,i
COCC(C)n1c(C)cc(C(=O)CSc2ncccn2)c1C (stereo unspecified),0,1,-4,-29,0.33,x,x
Clc1ccc(OCCOCCN2CCCCC2)c(Br)c1,-1,-5,0,-26,-0.077,x,x
CCOc1ccc(CN(C)c2nc(-c3cccnc3)nc3ccccc23)cc1OC,x,x,-3,x,x,129,i
O=C(Nc1ccc(S(=O)(=O)N2CCCCC2c2cccnc2)cc1)c1c(F)cccc1F (stereo unspecified),8,6,87*,-17,0.55,49*,i
Cc1ccc(CN(C)c2nc(-c3cccnc3)nc3ccccc23)o1,x,x,45*,x,x,104,i
CC(NCCC(c1ccccc1)c1ccccc1)c1ccccc1 (stereo unspecified),10,5,25,x,-0.4,84,i
CC(NC(=O)c1ccco1)c1nc(-c2ccccc2)no1 (stereo unspecified),x,x,-7,x,x,x,x
Cc1nn(Cc2ccccc2)c(C)c1C(=O)NCC(c1cccs1)N1CCOCC1 (stereo unspecified),x,x,63*,x,x,109,i
COCCn1c(=S)[nH]c2ccc(N(C)C)cc2c1=O,0,0,45*,-10,1.9,122,i
SMILES,zVAD death inh,TNF death inh,Beta2AR agonist,MDM2 E3 inh,Dynein cargo inh,B2AR ag CP1,B2AR FAP counter
COc1ccc(CNC(=O)CCCCCNc2nc(=S)[nH]c3ccccc23)cc1,28,1,129*,-2,-1.1,26*,i
COC(=O)c1scc(C)c1NC(=O)Nc1ccccc1,0,-2,5,6,-0.8,x,x
CCOC(=O)c1c(C)[nH]c(C)c1C(=O)COC(=O)c1cccc(S(=O)(=O)N(CC)CC)c1,0,0,44*,6,-0.6,118,i
O=C(COC(=O)C1CC2C=CC1C2)Nc1ccccc1[N+](=O)[O-] (stereo unspecified),x,x,4,x,x,x,x
CC(C)NC(=O)NC(=O)CSc1nnc(COc2ccccc2Cl)o1,1,-3,4,5,-1.1,x,x
O=C(NC1CCN(S(=O)(=O)c2ccccc2)CC1)C1CCCCC1,0,0,1,-3,-0.75,x,x
O=[N+]([O-])c1ccc2nc(CCCc3nc4ccc([N+](=O)[O-])cc4[nH]3)[nH]c2c1,24,5,54*,6,0.32,121,i
COc1cc(-c2cc(OC)c3c(C)oc(C)c3c(=O)c2)ccc1O,14,-3,-11,-16,-0.62,x,x
Cc1nc2oc3c(=O)[nH]cnc3c2c2c1COC(C)(C)C2,0,4,-4,7,1.4,99,i
CC(C)(C(=O)O)c1ccc(C(O)CCCN2CCC(C(O)(c3ccccc3)c3ccccc3)CC2)cc1 (stereo unspecified),x,x,-3,x,x,82,i
O=C1CC(c2cc(Br)ccc2F)c2cc3c(cc2N1)CCC3 (stereo unspecified),0,-18,56*,11,-0.61,95,i
CCOC(=O)c1ccc(NC(=O)Cc2coc3cc4c(cc23)CCC4)cc1,1,3,69*,-9,0.036,45*,i
COc1ccccc1OCCCC(=O)Nc1nccs1,1,2,76*,-13,-0.22,59,i
CN(C)c1ccc(/C=C/c2cc[n+](C)cc2)cc1,-1,-13,-773,-11,0.8,x,x
O=C(Nc1ccc(Br)cc1)c1cccc(S(=O)(=O)Nc2cnc3ccccc3c2)c1,0,-2,47*,-12,-0.72,104,i
CCC(=O)N1COC[C@@H]1Cc1ccccc1,0,0,-1,-23,-0.13,107,i
Cc1sc(NC(=O)c2ccccc2)c(C(=O)NCCN(C)C)c1C,0,-1,-1,-8,-0.82,x,x
CN(C(=O)c1ccc(NC(=O)Cc2cccc(NC(=O)C3CCN(C(=O)C4CCCC4)CC3)c2)cc1)C1CCCC1,x,x,47*,x,x,82,i
CN(C)CCCn1cnc2c(c1=N)C(c1ccccc1)c1ccc3ccccc3c1O2 (stereo unspecified),x,x,44*,x,x,94,i
c1ccc(-c2nnc(SCc3nc4ccccc4[nH]3)n2Cc2ccco2)cc1,1,1,-12,-9,0.47,138,i
